Screening results (PubChem BioAssay)
The list is not random: actives were taken first. Their share in the collection is about 9.4%.
CSC inhib – cancer stem cell viability inhibitors, primary screen, luminescence. AID 2717, 2010. cancer stem cell-like cells viability. 1.1% of 300,000 active. inhibition, % at 7.5 µM; in the data active = inhibition above about 75%; tested in HMLE shEcad cells
SKKanGAS inh – S. pyogenes SKKanGAS growth inhibitors in kanamycin, primary screen, streptokinase expression inhibitor project, SKKanGAS strain, BacTiter-Glo luminescence | AID 1662, 2009 | inhibition, % at 7.5 µM | 1.3% of 300,000 active | 6 h;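 active = mean replicate score, as percent of positive control median, at least 50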;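 note: strain carries kanamycin resistance gene driven by streptokinase promoter and grows in 40 µg/ml kanamycin; loss of luminescence reflects streptokinase promoter inhibition or plain growth inhibition; 0% = median of DMSO wells and 100% = positive control at its reference dose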
T cruzi repl – inhibitors of intracellular T. cruzi growth, primary screen, luminescence, NIH3T3 host cells; T. cruzi beta-gal in NIH3T3, 90 h; inhibition, % (no concentration beside the values); 1.4% of 300,000 active;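 active = mean inhibition across valid replicates above about 55%, limit read from the data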;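 note: signal also drops with host cell toxicity which is not excluded here; 0% = plate median of DMSO wells and 100% = zero luminescence signal; higher percent means less beta-gal luminescence so fewer parasites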
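Material: NIH/3T3 host cells with β-galactosidase reporter T. cruzi; Input: 5,000 host fibroblasts per well; Medium: DMEM, 2% fetal bovine serum; Compound: 50 nL DMSO compound solution per well; Schedule: 3 h host attachment, then at least 90 h co-culture; Detection: luminescent β-galactosidase signal after 60 min lysis.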
L major viab – Leishmania major promastigote growth inhibition, primary screen; AID 1063, 2008; 9% of 200,000 active; Leishmania major promastigotes, resazurin fluorescence viability; inhibition, % at 10 µM; in the data active = inhibition above about 50%;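 note: promastigotes grown with compound for 44 hours at 28 °C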
Beta apoptosis – inhibitors of cytokine-induced beta cell apoptosis, primary screen, luminescence | INS-1E cytokine-induced death, ATP luminescence, 48 h; percent of positive-control rescue, neutral wells zero | protection from apoptosis, % (no concentration beside the values) | 0.8% of 300,000 active | AID 435005, 2010;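 active = Every replicate reaches about 75%, or at least half do and their mean reaches it too, limit read from the data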;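 note: 0% = cytokine-treated negative control wells and 100% = positive control rescue; higher means more ATP so stronger rescue from cytokine killing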
Mdm2 MdmX PPI – inhibitors of human Mdm2-MdmX association, primary screen, cell-based, luminescence, split luciferase, SaOS-2, uHTS | Protein Mdm4 (Homo sapiens) + E3 ubiquitin-protein ligase Mdm2 (Homo sapiens), … | SaOS-2 split-luciferase Mdm2/MdmX complementation | inhibition, % at 8 µM | 3% of 330,000 active;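 active = inhibition of at least 50% at 8 µM in the primary screen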
* hit, by the source's call; . = not tested or not shown.

SMILES | CSC inhib | SKKanGAS inh | T cruzi repl | L major viab | Beta apoptosis | Mdm2 MdmX PPI
CC(C)Cn1c(SCC(=O)N2CCc3ccccc3C2)nc2cc(Cl)ccc2c1=O | 32 | 37 | 18 | 91* | 115* | 25
O=C(CCc1ccccc1)Nc1ccnn1C1CCN(C/C=C/c2ccccc2)CC1 | 18 | 3 | 10 | . | -4 | 29
COc1ccc(S(=O)(=O)Nc2cc(Sc3ncn[nH]3)c(O)c3ccccc23)cc1 | . | . | . | 100* | . | .
Cc1ccc(S(=O)(=O)N2CCC(C(=O)OC(C)C(=O)NC3CCCCC3C)CC2)cc1 (stereo unspecified) | -16 | . | . | . | -3 | 14
O=C(Nc1nnc(-c2ccccc2)o1)c1nc2ccccc2s1 | 35 | 92* | -13 | . | . | 1
COc1ccc(-c2nnc(SC(C)C(=O)Nc3nccs3)n2-c2ccccc2)cc1OC (stereo unspecified) | -2 | 2 | 21 | 54* | 3 | 8
C=C(C)COc1ccc(-c2nc(N)ncc2Oc2ccc(OC)cc2)c(O)c1 | 24 | 58* | 43 | 2 | -12 | 16
Cc1cc(OCCN2CCCCCC2)ccc1[N+](=O)[O-] | . | -3 | 41 | 92* | 9 | 15
CCC(c1nnnn1C1CCCCC1)N(Cc1ccco1)Cc1cc2ccc(OC)cc2[nH]c1=O (stereo unspecified) | . | . | . | 74* | . | .
COc1ccccc1-n1c(-c2cc(-c3ccc(F)cc3)n[nH]2)n[nH]c1=S | -4 | -22 | 15 | 13 | -7 | 14
Cc1nn2c(SCC(=O)c3cccs3)cc(C(C)(C)C)nc2c1-c1ccccc1 | 37 | 20 | 59* | 5 | 11 | 7
COc1ccc([C@H]2CC(=O)C=C(c3ccc(CNC(=O)OC(C)(C)C)cc3)C2)cc1 | 2 | . | . | . | 36 | 4
Cc1sc2ncn(CC(=O)NCCc3ccccc3)c(=O)c2c1C | -6 | 0 | -17 | -10 | 2 | 23
CCCCn1c(CCC(=O)O)nc2cc(S(=O)(=O)N3CCCC3)ccc21 | 3 | . | . | . | 1 | -5
COc1ccc(NS(=O)(=O)c2cc(NC(=O)c3cccc(OCc4c(C)noc4C)c3)ccc2OC)cc1 | 32 | 19 | 19 | 98* | 14 | 26
COc1ccccc1CNC(=O)COC(=O)c1cccc(S(=O)(=O)N2CCCC2)c1 | -2 | -2 | 4 | . | -3 | 12
CCN1CCCC1CNC(=O)c1ccc(Sc2ccccc2Cl)c([N+](=O)[O-])c1 (stereo unspecified) | 74 | 0 | 28 | 100* | 9 | 49
Cc1cccc(Oc2nc(CN3CCOCC3)nc3sc4c(c23)CCCC4)c1 | -7 | 4 | 2 | 99* | 11 | 28
COc1cc(OC)c(NC(=O)c2cncn2-c2ccc(F)cc2)cc1Cl | 6 | 5 | -9 | . | -3 | 14
Cc1nnc(N/N=C/c2cccc(OCc3ccc(Cl)c(Cl)c3)c2)n1N | 21 | 8 | -1 | 73* | 16 | -5
CCn1nc(C)c(CN2CCCC(C(=O)c3cccc(OC(C)C)c3)C2)c1C (stereo unspecified) | 3 | 4 | 65* | 86* | 25 | 33
COc1ccc(/C=C/C(=O)c2ccccc2)c(OC)c1 | 2 | -12 | -3 | 74* | -1 | -34
CC(=O)NS(=O)(=O)c1ccc(NC(=O)c2cccc(OCc3c(C)noc3C)c2)cc1 | . | . | . | . | -10 | 12
Cc1ccc(C)c(N2C(=O)c3ccc(C(=O)OCC(=O)c4c(N)n(C)c(=O)n(C)c4=O)cc3C2=O)c1 | 5 | 14 | -5 | 51* | -7 | 4
CSc1nc2ccc3nc(NC(=O)C4COc5ccccc5O4)sc3c2s1 (stereo unspecified) | 39 | 21 | 25 | 78* | . | -32
SMILES | CSC inhib | SKKanGAS inh | T cruzi repl | L major viab | Beta apoptosis | Mdm2 MdmX PPI
CCOC(=O)c1cc([N+](=O)[O-])c([N+](=O)[O-])cc1NC(C)=O | 46 | -1 | 1 | 71* | 2 | .
S=c1nc(SCc2ccccc2)[nH]c2ccccc12 | 55 | 76* | 25 | 2 | 3 | -10
Cc1cc(NCCCN2CCOCC2)n2ncc(-c3ccccc3)c2n1 | 31 | 6 | 29 | 32 | -7 | -44
CCOC(=O)N1CCN(CC(=O)Nc2ccc(Oc3ccccc3)cc2)CC1 | -11 | 9 | -2 | 97* | 2 | 22
S=C(NCc1ccccc1)N1CCN(C2CCCCC2)CC1 | 7 | 2 | 11 | . | 0 | 18
COc1ccc(C)cc1NC(=O)NC1CCCc2ccccc21 (stereo unspecified) | 2 | 51* | 11 | . | 7 | 36
CC(=O)N(C)Cc1ccc(C(=O)CSc2nnc(C3CC3)n2C2CC2)cc1 | 1 | . | . | . | -1 | -6
O=C(NCc1cccc(Cl)c1)c1ccc(N2CC3CC(C2)c2cccc(=O)n2C3)c(NC(=O)c2cccnc2)c1 (stereo unspecified) | -3 | -3 | -3 | . | 1 | 24
COc1ccccc1Oc1ccc(S(=O)(=O)NCc2ccccn2)cc1 | -20 | -8 | -18 | 52* | 17 | 20
COc1ccc(C)cc1-n1c(=O)c2ccccc2c2ccccc2c1=O | . | -2 | -10 | -3 | . | .
CC(=O)Oc1ccc(N(C(C)=O)S(=O)(=O)c2ccc(C)cc2C)c2ccccc12 | . | 2 | 3 | . | . | 26
COc1ccc(C2c3c(ncn(CCCO)c3=N)Oc3ccc4ccccc4c32)cc1OC (stereo unspecified) | . | 2 | 12 | . | . | 44
Cc1cccc(CSc2nc(N)c(C#N)c(-c3cccs3)c2C#N)c1 | 5 | 59* | 68* | 35 | 13 | 30
COc1ccc(-c2cc(C(F)(F)F)nc(-n3ccnc3)n2)cc1 | -4 | 3 | 9 | 16 | 3 | 32
O=C(CCN1C(=O)C2C3C=CC(C3)C2C1=O)N1CCN(c2cccc(Cl)c2)CC1 (stereo unspecified) | 16 | -3 | 21 | 56* | -2 | -5
NCC(O)COCCC12CC3CC(CC(C3)C1)C2 (stereo unspecified) | -13 | 5 | -8 | 16 | -2 | 13
O=C(N/N=C/c1ccc[nH]1)c1ccc(O)cc1 | -11 | -2 | -13 | -6 | 0 | 7
Clc1ccc2c(Cl)c(-c3nnc(-c4ccccc4)o3)sc2c1 | . | . | . | -4 | . | .
CCOc1ccc(NC(=O)Nc2ccc(Cc3ccncc3)cc2)cc1 | 80* | -2 | 49 | . | 39 | 2
Cn1c(SCc2ccccc2Cl)nc2ccccc21 | 3 | 17 | -3 | 3 | -1 | -163
COc1cc(/C=C/C(=O)NC(C)(C)C)ccc1OCc1ccccc1 | 18 | -2 | -13 | 12 | . | 32
O=C(COC(=O)c1ccc(-c2ccc([N+](=O)[O-])cc2)o1)NC(=O)NC12CC3CC(CC(C3)C1)C2 | -3 | 2 | 10 | 98* | -10 | -16
CN(CC(=O)N(CCO)Cc1ccccc1)S(=O)(=O)c1ccc2c(c1)c(=O)n(C)c(=O)n2C | -30 | -11 | -18 | . | -2 | 12
COc1cccc(-c2nn(C)c3sc(C(=O)NCc4ccc(C)cc4)cc23)c1 | 3 | 20 | 41 | 20 | -2 | 34
CCc1cc2c(NCCN3CCCCC3)ncnc2s1 | 14 | 2 | -4 | -9 | -12 | 0
